Test results published in ChEMBL document CHEMBL2151038, “Synthesis, characterization and biological evaluation of some novel 2,4-thiazolidinediones as potential cytotoxic, antimicrobial and antihyperglycemic agents” (Bioorg Med Chem Lett, 2012).
In brackets after ≈: the same amount, converted by molar mass.

Key:
[1] = system: Artemia salina; assay: Cytotoxicity in brine shrimps larvae assessed as mortality after 24 hrs; type: functional; settings: read-out: ED50 (the source's name)
Method in brief: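 Artemia salina nauplii hatched 38 h under constant aeration in sterile brine (sea salt 38 g/L, pH 8.5 with 1 N NaOH). Ten nauplii per vial were exposed to a range of compound concentrations at 37 °C for 24 h under incandescent light, alongside vehicle-treated controls. Survivors were counted, % lethality was taken from mean survivors versus control, and ED50 came from probit analysis.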

[2] = system: Rattus norvegicus; assay: Antihyperglycemic activity in po dosed streptozotocin-induced type 2 diabetic Wistar albino rat assessed as reduction in plasma glucose level by glucometer; type: functional, organism-based
Method in brief: (§1)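 Wistar albino rats of either sex, 150–200 g, fasted 16 h. Diabetes induced by nicotinamide 150 mg/kg, then STZ 65 mg/kg in citrate buffer pH 4.5. Glucose confirmed after 48 h. Groups of six. Oral dosing as 0.25% sodium CMC suspension at 10, 30 or 50 mg/kg. Rosiglitazone was the reference. Retro-orbital plasma glucose measured by glucometer before dosing and at 1, 2, 4, 6, 8, 12 and 24 h. Results as mean ± SEM, compared by ANOVA, t-test and Dunnett's test.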

[3] = system: Bacillus subtilis; assay: Antibacterial activity against Bacillus subtilis NCIM 2063 after 24 hrs by NCCLS agar well diffusion method; type: functional; settings: NCIM 2063, 24 h
Method in brief: (§2)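 Nutrient agar seeded with 0.1 mL bacterial suspension (10⁵ CFU/mL in 0.85% saline). 6 mm wells filled with 0.1 mL compound. Plates in triplicate, 37 ± 0.5 °C for 24 h. MIC = lowest concentration giving complete growth inhibition.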

[4] = system: Bacillus pumilus; assay: Antibacterial activity against Bacillus pumilus NCIM 2327 after 24 hrs by NCCLS agar well diffusion method; type: functional; settings: NCIM 2327, 24 h; method in brief: as §2
[5] = system: Staphylococcus aureus; assay: Antibacterial activity against Staphylococcus aureus NCIM 2079 after 24 hrs by NCCLS agar well diffusion method; type: functional; settings: NCIM 2079, 24 h; method in brief: as §2
[6] = system: Micrococcus luteus; assay: Antibacterial activity against Micrococcus luteus NCIM 2155 after 24 hrs by NCCLS agar well diffusion method; type: functional; settings: NCIM 2155, 24 h; method in brief: as §2
[7] = system: Pseudomonas aeruginosa; assay: Antibacterial activity against Pseudomonas aeruginosa NCIM 2036 after 24 hrs by NCCLS agar well diffusion method; type: functional; settings: NCIM 2036, 24 h; method in brief: as §2
[8] = system: Klebsiella pneumoniae; assay: Antibacterial activity against Klebsiella pneumoniae NCIM 5082 after 24 hrs by NCCLS agar well diffusion method; type: functional; settings: NCIM 5082, 24 h; method in brief: as §2
[9] = system: Escherichia coli; assay: Antibacterial activity against Escherichia coli NCIM 2065 after 24 hrs by NCCLS agar well diffusion method; type: functional; settings: NCIM 2065, 24 h; method in brief: as §2
[10] = system: Proteus vulgaris; assay: Antibacterial activity against Proteus vulgaris NCIM 2813 after 24 hrs by NCCLS agar well diffusion method; type: functional; settings: NCIM 2813, 24 h; method in brief: as §2
[11] = system: Candida albicans; assay: Antifungal activity against Candida albicans NCIM 3102 after 48 hrs by NCCLS agar well diffusion method; type: functional; settings: NCIM 3102, 48 h
Method in brief: (§3)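 Spore suspensions in sterile distilled water adjusted to 10⁶ CFU/mL, 0.1 mL spread on potato-dextrose agar. 6 mm wells received 0.1 mL compound in 1% DMSO (final 16–512 µg/mL). Controls: 1% DMSO and ketoconazole (16 µg/mL). Triplicate plates, 48 h at 28 ± 0.2 °C. MIC = lowest concentration completely inhibiting growth.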

[12] = system: Aspergillus niger; assay: Antifungal activity against Aspergillus niger NCIM 548 after 48 hrs by NCCLS agar well diffusion method; type: functional; settings: NCIM 548, 48 h; method in brief: as §3
[13] = system: Aspergillus oryzae; assay: Antifungal activity against Aspergillus oryzae NCIM 643 after 48 hrs by NCCLS agar well diffusion method; type: functional; settings: NCIM 643, 48 h; method in brief: as §3
[14] = system: Penicillium chrysogenum; assay: Antifungal activity against Penicillium chrysogenum NCIM 738 after 48 hrs by NCCLS agar well diffusion method; type: functional; settings: NCIM 738, 48 h; method in brief: as §3
[15] = Toxicity in mouse assessed as changes in vital functions; type: organism-based; settings: in vivo
[16] = system: Rattus norvegicus; assay: Antihyperglycemic activity in streptozotocin-induced type 2 diabetic Wistar albino rat assessed as reduction in plasma glucose level at 10 mg/kg, po by glucometer; type: functional; method in brief: as §1
[17] = system: Rattus norvegicus; assay: Antihyperglycemic activity in streptozotocin-induced type 2 diabetic Wistar albino rat assessed as reduction in plasma glucose level at 30 mg/kg, po by glucometer; type: functional; method in brief: as §1
[18] = system: Rattus norvegicus; assay: Antihyperglycemic activity in streptozotocin-induced type 2 diabetic Wistar albino rat assessed as reduction in plasma glucose level at 50 mg/kg, po by glucometer; type: functional; method in brief: as §1

| Compound | EC50 [1] [µg/mL] | Activity [2] | MIC [3] [µg/mL] | MIC [4] [µg/mL] | MIC [5] [µg/mL] | MIC [6] [µg/mL] | MIC [7] [µg/mL] | MIC [8] [µg/mL] | MIC [9] [µg/mL] | MIC [10] [µg/mL] | MIC [11] [µg/mL] | MIC [12] [µg/mL] | MIC [13] [µg/mL] | MIC [14] [µg/mL] | MTD [15] [mg/kg] | Activity [16] [mg/dL] | Activity [17] [mg/dL] | Activity [18] [mg/dL] |
| --- | --- | --- | --- | --- | --- | --- | --- | --- | --- | --- | --- | --- | --- | --- | --- | --- | --- | --- |
| O=C1NC(=O)/C(=C/c2ccc(/C=C/C(=O)c3cccc(F)c3)cc2)S1 | 9.28 (≈ 26.3 µM) | Dose-dependent effect | 32 (≈ 90.6 µM) | 32 (≈ 90.6 µM) | 32 (≈ 90.6 µM) | 64 (≈ 181 µM) | 32 (≈ 90.6 µM) | 32 (≈ 90.6 µM) | 32 (≈ 90.6 µM) | 64 (≈ 181 µM) | 64 (≈ 181 µM) | 64 (≈ 181 µM) | 64 (≈ 181 µM) | 64 (≈ 181 µM) | 2000 | 12.08 | 16.87 | 20.66 |
| O=C1NC(=O)/C(=C/c2ccc(/C=C/C(=O)c3ccc4ccccc4c3)cc2)S1 | 48.1 (≈ 125 µM) | Dose-dependent effect | 512 (≈ 1330 µM) | 512 (≈ 1330 µM) | 512 (≈ 1330 µM) | 512 (≈ 1330 µM) | 512 (≈ 1330 µM) | 512 (≈ 1330 µM) | 512 (≈ 1330 µM) | 512 (≈ 1330 µM) | 512 (≈ 1330 µM) | 512 (≈ 1330 µM) | 512 (≈ 1330 µM) | 512 (≈ 1330 µM) | 2000 | 23.75 | 31.84 | 36.93 |
| O=C1NC(=O)/C(=C/c2ccc(/C=C/C(=O)c3cccc(Cl)c3)cc2)S1 | 24.8 (≈ 67.1 µM) | Dose-dependent effect | 64 (≈ 173 µM) | 64 (≈ 173 µM) | 64 (≈ 173 µM) | 64 (≈ 173 µM) | 32 (≈ 86.5 µM) | 64 (≈ 173 µM) | 64 (≈ 173 µM) | 32 (≈ 86.5 µM) | 128 (≈ 346 µM) | 64 (≈ 173 µM) | 64 (≈ 173 µM) | 64 (≈ 173 µM) | 2000 | 11.71 | 15.42 | 21.83 |
| Cc1ccc(C(=O)/C=C/c2ccc(/C=C3\SC(=O)NC3=O)cc2)cc1 | 19.7 (≈ 56.3 µM) | Dose-dependent effect | 32 (≈ 91.6 µM) | 32 (≈ 91.6 µM) | 32 (≈ 91.6 µM) | 64 (≈ 183 µM) | 32 (≈ 91.6 µM) | 64 (≈ 183 µM) | 32 (≈ 91.6 µM) | 64 (≈ 183 µM) | 256 (≈ 733 µM) | 256 (≈ 733 µM) | 64 (≈ 183 µM) | 64 (≈ 183 µM) | 2000 | 17.66 | 21.81 | 28.72 |
| Nc1cccc(C(=O)/C=C/c2ccc(/C=C3\SC(=O)NC3=O)cc2)c1 | 33.2 (≈ 94.7 µM) | Dose-dependent effect | 256 (≈ 731 µM) | 256 (≈ 731 µM) | 256 (≈ 731 µM) | 256 (≈ 731 µM) | 128 (≈ 365 µM) | 256 (≈ 731 µM) | 64 (≈ 183 µM) | 256 (≈ 731 µM) | 256 (≈ 731 µM) | 64 (≈ 183 µM) | 128 (≈ 365 µM) | 256 (≈ 731 µM) | 2000 | 12.14 | 15.36 | 21.66 |
| CC(=O)N1CCN(c2ccc(OCC3COC(Cn4ccnc4)(c4ccc(Cl)cc4Cl)O3)cc2)CC1 (stereo unspecified) [KETOCONAZOLE] | – | – | – | – | – | – | – | – | – | – | 16 (≈ 30.1 µM) | 16 (≈ 30.1 µM) | 16 (≈ 30.1 µM) | 16 (≈ 30.1 µM) | – | – | – | – |
| O=C1NC(=O)/C(=C/c2ccc(/C=C/C(=O)c3ccc([N+](=O)[O-])cc3)cc2)S1 | 49.3 (≈ 130 µM) | Dose-dependent effect | 256 (≈ 673 µM) | 512 (≈ 1350 µM) | 512 (≈ 1350 µM) | 512 (≈ 1350 µM) | 256 (≈ 673 µM) | 512 (≈ 1350 µM) | 512 (≈ 1350 µM) | 512 (≈ 1350 µM) | 256 (≈ 673 µM) | 512 (≈ 1350 µM) | 512 (≈ 1350 µM) | 256 (≈ 673 µM) | 2000 | 13.63 | 16.74 | 22.73 |
| COc1cc([C@@H]2c3cc4c(cc3[C@H](O)[C@H]3COC(=O)[C@H]23)OCO4)cc(OC)c1OC [PODOFILOX] | 3.61 (≈ 8.71 µM) | – | – | – | – | – | – | – | – | – | – | – | – | – | – | – | – | – |
| O=C1NC(=O)/C(=C/c2ccc(/C=C/C(=O)c3ccccc3)cc2)S1 | 44.7 (≈ 133 µM) | Dose-dependent effect | 256 (≈ 763 µM) | 256 (≈ 763 µM) | 512 (≈ 1530 µM) | 512 (≈ 1530 µM) | 256 (≈ 763 µM) | 512 (≈ 1530 µM) | 256 (≈ 763 µM) | 512 (≈ 1530 µM) | 512 (≈ 1530 µM) | 512 (≈ 1530 µM) | 512 (≈ 1530 µM) | 512 (≈ 1530 µM) | 2000 | – | 11.51 | 15.61 |
| O=C1NC(=O)/C(=C/c2ccc(/C=C/C(=O)c3cccs3)cc2)S1 | 4 (≈ 11.7 µM) | Dose-dependent effect | 32 (≈ 93.7 µM) | 16 (≈ 46.9 µM) | 32 (≈ 93.7 µM) | 32 (≈ 93.7 µM) | 32 (≈ 93.7 µM) | 16 (≈ 46.9 µM) | 32 (≈ 93.7 µM) | 64 (≈ 187 µM) | 32 (≈ 93.7 µM) | 32 (≈ 93.7 µM) | 32 (≈ 93.7 µM) | 32 (≈ 93.7 µM) | 2000 | – | 11.66 | 13.71 |
| O=C1NC(=O)/C(=C/c2ccc(/C=C/C(=O)c3ccccc3O)cc2)S1 | 41.4 (≈ 118 µM) | Dose-dependent effect | 512 (≈ 1460 µM) | 512 (≈ 1460 µM) | 256 (≈ 729 µM) | 512 (≈ 1460 µM) | 256 (≈ 729 µM) | 512 (≈ 1460 µM) | 256 (≈ 729 µM) | 512 (≈ 1460 µM) | 512 (≈ 1460 µM) | 512 (≈ 1460 µM) | 512 (≈ 1460 µM) | 512 (≈ 1460 µM) | 2000 | – | – | 14.44 |
| CN(CCOc1ccc(CC2SC(=O)NC2=O)cc1)c1ccccn1 (stereo unspecified) [ROSIGLITAZONE] | – | – | – | – | – | – | – | – | – | – | – | – | – | – | – | 38.57 | 14.83 | 12.74 |
